# Assay outcomes as filed in PubChem BioAssay.
# KCNQ1 pot: human KCNQ1 channel potentiation or activation | CHO-K1 KCNQ1, thallium flux FluxOR fluorescence; hits give high values | P51787 | AID 2648 | 310,000 tested, 0.35% active | B-score at 10 µM;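 active means fluorescence ratio B-score, a plate-corrected score, at least three library SD, with initial intensity B-score within 5 SD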
#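 System: Stable KCNQ1 CHO-K1 line | Incubation: 90 min dye loading and 20 min compound exposure, both at room temperature | Measure: Ratio B score | Medium: Assay buffer for compound exposure, DMSO matched across wells | Compound dosing: Single-concentration screen | Probe or stimulus: K+/Tl+ depolarizing stimulus | Measured by: Kinetic FluxOR fluorescence, 10 s baseline plus 110 s post-stimulus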
# hERG rescue: compounds protecting human hERG from proarrhythmic drug block; Q12809; CHO-hERG, FluxOR thallium flux, dofetilide IC70 present; activation (rescue from dofetilide block), less the hit threshold, % at 10 µM; 310,000 tested, 0.51% active;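 active means activation above the mean of controls blocked by dofetilide plus 5 SD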;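 further: thallium influx through hERG after potassium depolarization seen as dye fluorescence rise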
# KCNQ1 inh: inhibitors of human KCNQ1 potassium channel; P51787; 310,000 tested, 1.3% active; B-score at 10 µM; CHO-K1 KCNQ1, FluxOR thallium flux fluorescence; hits give high values;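 active means compounds whose thallium flux B-score, printed positive for inhibition, exceeds three library SD while starting fluorescence stays within three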;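 further: channel opened by potassium depolarization with thallium stimulus after 20 min compound exposure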
# KCNK9 inh: human KCNK9 channel inhibition; 310,000 tested, 1.2% active; HEK293 KCNK9, FluxOR thallium flux fluorescence; hits give low values; Q9NPC2; B-score at 10 µM;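 active means ratio B-score over 3 SD below the library mean, with starting fluorescence within 5 SD of its mean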;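 further: negative B-score means less thallium flux so channel inhibition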
# KCNK3 block: human KCNK3 channel inhibition, primary screen. CHO-KCNK3 thallium flux, FluxOR fluorescence; hits give low values. O14649. 340,000 tested, 0.84% active. AID 602410. B-score at 10 µM;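 active means B-score under library mean minus 4 SD, starting fluorescence ratio at most library mean plus 5 SD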;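 further: more negative B-score means stronger inhibition of thallium flux through KCNK3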
# Kir21 block: inhibitors of mouse Kir2.1 inward-rectifier potassium channel; P35561; HEK293-Kir2.1, FluxOR thallium flux fluorescence; hits give low values; B-score at 10 µM; 310,000 tested, 0.85% active;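 active means fluorescence ratio B-score at or below minus 3 SD of library scores, with starting-brightness B-score within 2 SD, cut at about -4.2 in these data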;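 further: channel flux triggered by added potassium and thallium sulfate stimulus; B-score of peak minus minimum fluorescence over baseline after thallium stimulus; more negative B-score means stronger Kir2.1 block with less thallium influx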
# * hit, by the source's call; i = inactive; . = no result given. Hits are enriched below; roughly 3.7% of the tested compounds scored in any of these assays.
SMILES,KCNQ1 pot,hERG rescue,KCNQ1 inh,KCNK9 inh,KCNK3 block,Kir21 block
COc1cccc(C2=NOC(C(=O)Nc3cccnc3Cl)C2)c1 (centres undefined),i,-13,i,i,i,0.99
COc1ccccc1-c1nc(S(=O)(=O)c2ccc(Cl)cc2)c(N(C)C)o1,i,5.4*,i,i,i,-0.28
O=C(NN=Cc1c(O)ccc2ccccc12)c1ccc2c(c1)OCO2,.,.,.,.,i,.
O=[N+]([O-])c1cccc(/C=N/Nc2cc(Cl)nc(-c3ccccc3)n2)c1,i,-9,12*,i,-10*,0.28
CCNC(=O)C/C(C)=N/NC(=O)C(=O)Nc1ccc(CC)cc1,i,4.7*,i,i,i,-0.4
O=c1c(C(c2ccc(O)cc2)c2c(O)nc3n(c2=O)CCS3)c(O)nc2n1CCS2,i,6.7*,i,i,i,0.25
COc1ccc(Cl)cc1S(=O)(=O)N1CCN(C)CC1,i,-7,i,i,i,-1.7
Cc1ccc(Sc2cnn(-c3ccccc3)c(=O)c2Cl)cc1,i,-7,10*,i,i,-3.2
Cc1ccc(C2(c3ccc(C)cc3)CC2C(=O)Nc2ccc([N+](=O)[O-])cc2O)cc1 (centres undefined),i,-11,11*,i,i,0.68
Cc1cc(C)c(S(=O)(=O)Nc2cccc(/C=C/C(=O)O)c2)c(C)c1,i,-8,i,i,i,1.5
Nc1c(Cl)cc(-c2csc(NC(CO)c3nc4ccccc4n3CCOCCO)n2)cc1Cl (centres undefined),i,-10,i,i,i,2.4
COC(=O)C1CSC(C(=O)OC)N1C(=O)CN1CC(C)OC(C)C1 (centres undefined),i,-4,i,i,i,-0.05
COc1ccc(CCNc2nc(N3CCOCC3)nc(N3CCOCC3)n2)cc1OC,i,-4,i,i,i,-0.45
O=C(O)COc1c(-c2ccco2)oc2ccccc2c1=O,i,-7,i,i,i,-0.27
S=c1nc(C2CC2)n(-c2ccccc2)[nH]1,i,-6,i,i,i,0.01
CC(C)OC(=O)c1cc(NC(=S)Nc2ccc([N+](=O)[O-])cc2)cc(C(=O)OC(C)C)c1,i,-18,10*,i,i,2.1
Cc1cc(C(=O)OCC(=O)NC2CC2)c2ccccc2n1,.,.,.,.,i,.
CCn1c(Cn2nnc(-c3ccccc3)n2)nnc1SCC(=O)Nc1cccc(C(C)=O)c1,i,-4,i,i,i,-2.4
Cc1nc2cc(-c3ccc(Cl)cc3)nn2c(NCCN(C)C)c1C,i,-13,i,i,i,-4.6*
CCOc1ccccc1NC(=O)CC(O)(C(F)(F)F)C(F)(F)F,i,-10,6*,i,i,-0.02
N#C/C(=C/c1ccc(N2CCOCC2)o1)C(=O)Nc1ccccc1,i,-34,i,-6.6*,i,-3.7
O=C(Nc1cccc(-c2nnc(-c3ccco3)o2)c1)c1ccccc1,i,-15,i,-6.9*,i,-1.2
COc1cc(CNCc2cccs2)ccc1OCc1cccs1,i,-3,i,i,i,-5*
COCCCNC(=O)c1ccc2c3c(onc13)-c1ccccc1C2=O,i,-56,10*,i,i,-14
CN(C)c1ccc(C=C2SC(=S)NC2=O)cc1,.,.,.,.,i,.
SMILES,KCNQ1 pot,hERG rescue,KCNQ1 inh,KCNK9 inh,KCNK3 block,Kir21 block
Cc1ccc(CNC(=O)c2ccc(Cn3nc(C)c(Cl)c3C)o2)cc1,i,-18,i,-7*,i,-9*
O=[N+]([O-])c1ccc(NNC(=S)Nc2ccc(F)cc2)cc1,i,-7,7*,i,i,1.8
Cc1ccc(S(=O)(=O)N(C)CCCC(=O)NC(C)(C)CO)cc1,i,-6,i,i,i,-0.26
COC(=O)CSc1nc(C2CC2)cc(C(F)(F)F)c1C#N,i,-12,i,i,i,-2
COc1ccc2[nH]cc(CCNC(=O)c3ccco3)c2c1,.,.,.,.,i,.
C=CCNc1nc(N2CCCCC2)c(C#N)c2c1CN(Cc1ccccc1)CC2,i,-19,i,i,-11*,-1.2
Cc1onc(-c2ccccc2)c1C(=O)Nc1nc(-c2ccccc2)cs1,i,-5,6*,i,i,0.76
OC[C@@H]1[C@@H](c2ccc(Cl)cc2)C(c2ccc(F)cc2)=NN1c1ccccc1,.,.,.,.,i,.
CN(C)CCCNC(=S)N1CCn2c(nc3ccccc32)C1,i,-5,i,i,i,0.27
c1ccc2c(Nc3ccc(N4CCOCC4)cc3)nc(N3CCOCC3)nc2c1,i,0,i,i,i,0.38
O=C(Nc1nc(-c2cccs2)cs1)c1cccc(S(=O)(=O)N2CCCCC2)c1,i,-10,i,-6.6*,i,0.8
CCCCCCCCNS(=O)(=O)CCNC1CC1,.,.,.,.,i,.
COc1ccc(CCNC(=O)Cc2cccc(C(F)(F)F)c2)cc1OC,i,-4,i,i,i,0.53
CC1(C)Cc2c(sc3c2c(=N)n(Cc2ccco2)c(=O)n3Cc2ccccc2)CO1,i,-7,i,i,i,-2.2
CCCn1c(/C=N/Nc2nc3ccccc3[nH]2)nc2ccccc21,.,.,.,.,i,.
CCOC(=O)c1c(C)[nH]c(C(=O)OCC(=O)Nc2sccc2C(N)=O)c1C,i,-26,i,i,i,0.19
CCSc1nc(C2CC2)cc(-c2ccco2)c1C#N,i,-12,i,i,i,0.32
Cn1c(-c2ccc3c(c2)OCO3)cnc1NCc1ccccc1,i,-22,i,i,i,-6*
CC(C)(C)c1ccc(OCCCC(=O)NNC(=O)c2ccccc2O)cc1,i,-28,8*,i,i,-0.01
Cc1cc(N)ccc1N1CCCC1,i,-8,7*,i,i,1.1
